Experimental data from ChEMBL document CHEMBL3286292, “Synthesis and antimicrobial activity of amine linked bis- and tris-heterocycles” (2014).
The source made the active and inactive calls. The calls are words filed in the database; no cut-off is given here.

How the values were obtained:
Format in all cases: functional
Penicillium chrysogenum = assay: Antifungal activity against Penicillium chrysogenum assessed as growth inhibition after 48 hrs by broth dilution method
Procedure, shortened: (§1)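 Tube broth dilution with nutrient broth as diluent. Compound dilutions were added to fungal cultures and incubated at 28 °C for 48 h. A solvent control without sample was included. MIC was the lowest concentration with no visible growth or turbidity.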

Aspergillus niger [1] = assay: Antifungal activity against Aspergillus niger assessed as growth inhibition after 48 hrs by broth dilution method; procedure, shortened: as §1
Bacillus subtilis [2] = assay: Antibacterial activity against Bacillus subtilis assessed as growth inhibition at 25 ug/well after 24 hrs by agar well diffusion method; conditions: for zone of inhibition at 25 µg/disc: read-out: DIZ
Procedure, shortened: (§2)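 Agar well diffusion on […] swabbed with a 24 h broth culture. Samples were dissolved in DMSO and loaded at three per-well amounts into 6 mm wells. Incubation was 37 °C for 24 h, then inhibition zone diameter was read in mm. DMSO served as the negative control. Runs were in duplicate and averaged.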

Pseudomonas aeruginosa [3] = assay: Antibacterial activity against Pseudomonas aeruginosa assessed as growth inhibition at 100 ug/well after 24 hrs by agar well diffusion method; conditions: for zone of inhibition at 100 µg/disc: read-out: DIZ; procedure, shortened: as §2
Klebsiella pneumoniae [4] = assay: Antibacterial activity against Klebsiella pneumoniae assessed as growth inhibition at 100 ug/well after 24 hrs by agar well diffusion method; conditions: for zone of inhibition at 100 µg/disc: read-out: DIZ; procedure, shortened: as §2
Staphylococcus aureus [5] = assay: Antibacterial activity against Staphylococcus aureus assessed as growth inhibition at 25 ug/well after 24 hrs by agar well diffusion method; conditions: for zone of inhibition at 25 µg/disc: read-out: DIZ; procedure, shortened: as §2
Pseudomonas aeruginosa [6] = assay: Antibacterial activity against Pseudomonas aeruginosa assessed as growth inhibition at 25 ug/well after 24 hrs by agar well diffusion method; conditions: for zone of inhibition at 25 µg/disc: read-out: DIZ; procedure, shortened: as §2
Aspergillus niger [7] = assay: Antifungal activity against Aspergillus niger assessed as inhibition of spore germination at 25 ug/well after 48 hrs by agar well diffusion method; conditions: for zone of inhibition at 25 µg/disc: read-out: DIZ
Procedure, shortened: (§3)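 Well diffusion using 6 mm bored wells loaded with DMSO solutions at three per-well amounts, with a DMSO negative control. Plates were held at 28 °C for 48 h, then zone of inhibition diameter was measured in mm. Runs were in duplicate and averaged.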

Pseudomonas aeruginosa [8] = assay: Antibacterial activity against Pseudomonas aeruginosa assessed as growth inhibition at 50 ug/well after 24 hrs by agar well diffusion method; conditions: for zone of inhibition at 50 µg/disc: read-out: DIZ; procedure, shortened: as §2
Klebsiella pneumoniae [9] = assay: Antibacterial activity against Klebsiella pneumoniae assessed as growth inhibition at 50 ug/well after 24 hrs by agar well diffusion method; conditions: for zone of inhibition at 50 µg/disc: read-out: DIZ; procedure, shortened: as §2
Staphylococcus aureus [10] = assay: Antibacterial activity against Staphylococcus aureus assessed as growth inhibition at 50 ug/well after 24 hrs by agar well diffusion method; conditions: for zone of inhibition at 50 µg/disc: read-out: DIZ; procedure, shortened: as §2
Bacillus subtilis [11] = assay: Antibacterial activity against Bacillus subtilis assessed as growth inhibition at 100 ug/well after 24 hrs by agar well diffusion method; conditions: for zone of inhibition at 100 µg/disc: read-out: DIZ; procedure, shortened: as §2
Aspergillus niger [12] = assay: Antifungal activity against Aspergillus niger assessed as inhibition of spore germination at 50 ug/well after 48 hrs by agar well diffusion method; conditions: for zone of inhibition at 50 µg/disc: read-out: DIZ; procedure, shortened: as §3
Klebsiella pneumoniae [13] = assay: Antibacterial activity against Klebsiella pneumoniae assessed as growth inhibition at 25 ug/well after 24 hrs by agar well diffusion method; conditions: for zone of inhibition at 25 µg/disc: read-out: DIZ; procedure, shortened: as §2
Staphylococcus aureus [14] = assay: Antibacterial activity against Staphylococcus aureus assessed as growth inhibition at 100 ug/well after 24 hrs by agar well diffusion method; conditions: for zone of inhibition at 100 µg/disc: read-out: DIZ; procedure, shortened: as §2
Bacillus subtilis [15] = assay: Antibacterial activity against Bacillus subtilis assessed as growth inhibition at 50 ug/well after 24 hrs by agar well diffusion method; conditions: for zone of inhibition at 50 µg/disc: read-out: DIZ; procedure, shortened: as §2

Row | SMILES | zone of inhibition at 25 µg/disc (Bacillus subtilis [2]) | zone of inhibition at 100 µg/disc (Klebsiella pneumoniae [4]) | zone of inhibition at 25 µg/disc (Aspergillus niger [7]) | zone of inhibition at 50 µg/disc (Klebsiella pneumoniae [9]) | zone of inhibition at 50 µg/disc (Staphylococcus aureus [10]) | zone of inhibition at 100 µg/disc (Bacillus subtilis [11]) | zone of inhibition at 50 µg/disc (Aspergillus niger [12]) | zone of inhibition at 25 µg/disc (Klebsiella pneumoniae [13]) | zone of inhibition at 100 µg/disc (Staphylococcus aureus [14]) | zone of inhibition at 50 µg/disc (Bacillus subtilis [15]) | growth inhibition (GI) (Pseudomonas aeruginosa [3]) | growth inhibition (GI) (Staphylococcus aureus [5]) | growth inhibition (GI) (Pseudomonas aeruginosa [6]) | growth inhibition (GI) (Pseudomonas aeruginosa [8]) | growth inhibition (GI) (Bacillus subtilis [2]) | growth inhibition (GI) (Aspergillus niger [7]) | growth inhibition (GI) (Staphylococcus aureus [10]) | growth inhibition (GI) (Klebsiella pneumoniae [13]) | growth inhibition (GI) (Klebsiella pneumoniae [9]) | growth inhibition (GI) (Bacillus subtilis [11]) | also measured
1 | CC(=O)N1CCN(c2ccc(OCC3COC(Cn4ccnc4)(c4ccc(Cl)cc4Cl)O3)cc2)CC1 (stereo unspecified) [KETOCONAZOLE] | – | – | – | – | – | – | – | – | – | – | – | – | – | – | – | – | – | – | – | – | MIC (Penicillium chrysogenum): 12.5 µg; MIC (Aspergillus niger [1]): 6.25 µg
2 | Clc1ccc(-c2coc(Nc3cc(-c4ccc(Cl)cc4)n(-c4nc(-c5ccc(Cl)cc5)cs4)n3)n2)cc1 | 16 mm | 22 mm | 11 mm | 19 mm | 18 mm | 21 mm | 12 mm | 17 mm | 21 mm | 18 mm | – | – | – | – | – | – | – | – | – | – | zone of inhibition at 100 µg/disc (Pseudomonas aeruginosa [3]): 13 mm; zone of inhibition at 25 µg/disc (Staphylococcus aureus [5]): 17 mm; zone of inhibition at 25 µg/disc (Pseudomonas aeruginosa [6]): 9 mm; zone of inhibition at 50 µg/disc (Pseudomonas aeruginosa [8]): 10 mm
3 | Cc1ccc(-c2coc(Nc3cc(-c4ccc(C)cc4)n(-c4nc(-c5ccc(C)cc5)cs4)n3)n2)cc1 | 6 mm | 10 mm | 6 mm | 8 mm | 6 mm | 9 mm | 8 mm | 6 mm | 8 mm | 8 mm | inactive | inactive | inactive | inactive | – | – | – | – | – | – | –
4 | Cc1ccc(-c2coc(Nc3cc(-c4ccc(C)cc4)n(C(N)=S)n3)n2)cc1 | – | 8 mm | – | 7 mm | – | 8 mm | 6 mm | – | 6 mm | 7 mm | inactive | inactive | inactive | inactive | inactive | inactive | inactive | inactive | – | – | –
5 | NC(=S)n1nc(Nc2nc(-c3ccccc3)c[nH]2)cc1-c1ccccc1 | 18 mm | 24 mm | 19 mm | 20 mm | 20 mm | 22 mm | 20 mm | 19 mm | 23 mm | 20 mm | – | – | – | – | – | – | – | – | – | – | zone of inhibition at 100 µg/disc (Pseudomonas aeruginosa [3]): 14 mm; zone of inhibition at 25 µg/disc (Staphylococcus aureus [5]): 18 mm; zone of inhibition at 25 µg/disc (Pseudomonas aeruginosa [6]): 10 mm; zone of inhibition at 50 µg/disc (Pseudomonas aeruginosa [8]): 12 mm
6 | NC(=S)n1nc(Nc2nc(-c3ccccc3)co2)cc1-c1ccccc1 | 7 mm | 12 mm | 8 mm | 9 mm | 8 mm | 11 mm | 9 mm | 7 mm | 10 mm | 9 mm | inactive | – | inactive | inactive | – | – | – | – | – | – | zone of inhibition at 25 µg/disc (Staphylococcus aureus [5]): 6 mm
7 | NC(=S)N1N=C(Nc2nc(-c3ccccc3)c[nH]2)C[C@@H]1c1ccccc1 | – | 6 mm | – | – | – | – | – | – | – | – | inactive | inactive | inactive | inactive | inactive | inactive | inactive | inactive | inactive | inactive | zone of inhibition (Aspergillus niger [12]): inactive; growth inhibition (GI) (Staphylococcus aureus [14]): inactive; growth inhibition (GI) (Bacillus subtilis [15]): inactive
8 | NC(=S)N1N=C(Nc2nc(-c3ccc(Cl)cc3)co2)C[C@@H]1c1ccc(Cl)cc1 | – | – | – | – | – | – | – | – | – | – | inactive | inactive | inactive | inactive | inactive | inactive | inactive | inactive | inactive | inactive | growth inhibition (GI) (Klebsiella pneumoniae [4]): inactive; zone of inhibition (Aspergillus niger [12]): inactive; growth inhibition (GI) (Staphylococcus aureus [14]): inactive; growth inhibition (GI) (Bacillus subtilis [15]): inactive
9 | NC(=S)N1N=C(Nc2nc(-c3ccccc3)cs2)C[C@@H]1c1ccccc1 | – | – | – | – | – | – | – | – | – | – | inactive | inactive | inactive | inactive | inactive | inactive | inactive | inactive | inactive | inactive | growth inhibition (GI) (Klebsiella pneumoniae [4]): inactive; zone of inhibition (Aspergillus niger [12]): inactive; growth inhibition (GI) (Staphylococcus aureus [14]): inactive; growth inhibition (GI) (Bacillus subtilis [15]): inactive
10 | NC(=S)N1N=C(Nc2nc(-c3ccccc3)co2)C[C@@H]1c1ccccc1 | – | – | – | – | – | – | – | – | – | – | inactive | inactive | inactive | inactive | inactive | inactive | inactive | inactive | inactive | inactive | growth inhibition (GI) (Klebsiella pneumoniae [4]): inactive; zone of inhibition (Aspergillus niger [12]): inactive; growth inhibition (GI) (Staphylococcus aureus [14]): inactive; growth inhibition (GI) (Bacillus subtilis [15]): inactive
11 | NC(=S)n1nc(Nc2nc(-c3ccc(Cl)cc3)c[nH]2)cc1-c1ccc(Cl)cc1 | 19 mm | 26 mm | 22 mm | 22 mm | 23 mm | 23 mm | 24 mm | 20 mm | 25 mm | 21 mm | – | – | – | – | – | – | – | – | – | – | zone of inhibition at 100 µg/disc (Pseudomonas aeruginosa [3]): 15 mm; zone of inhibition at 25 µg/disc (Staphylococcus aureus [5]): 21 mm; zone of inhibition at 25 µg/disc (Pseudomonas aeruginosa [6]): 11 mm; zone of inhibition at 50 µg/disc (Pseudomonas aeruginosa [8]): 13 mm
12 | Cc1ccc(-c2c[nH]c(NC3=NN(C(N)=S)[C@@H](c4ccc(C)cc4)C3)n2)cc1 | – | – | – | – | – | – | – | – | – | – | inactive | inactive | inactive | inactive | inactive | inactive | inactive | inactive | inactive | inactive | growth inhibition (GI) (Klebsiella pneumoniae [4]): inactive; zone of inhibition (Aspergillus niger [12]): inactive; growth inhibition (GI) (Staphylococcus aureus [14]): inactive; growth inhibition (GI) (Bacillus subtilis [15]): inactive
